Measured values taken from ChEMBL document CHEMBL1141072, “Conformationally constrained analogues of diacylglycerol (DAG). 25. Exploration of the sn-1 and sn-2 carbonyl functionality reveals the essential role of the sn-1 carbonyl at the lipid interface in the binding of DAG-lactones to protein kinase C” (J Med Chem, 2005).

How the values were obtained:
[1] = molecular target: T1, Protein kinase C delta type (Homo sapiens, UniProt Q05655); test: Inhibition of [3H]PDBu binding to C1b domain of protein kinase C delta with phosphatidylserine
T1 sequence (Q05655 whole entry, the tested form may be a part): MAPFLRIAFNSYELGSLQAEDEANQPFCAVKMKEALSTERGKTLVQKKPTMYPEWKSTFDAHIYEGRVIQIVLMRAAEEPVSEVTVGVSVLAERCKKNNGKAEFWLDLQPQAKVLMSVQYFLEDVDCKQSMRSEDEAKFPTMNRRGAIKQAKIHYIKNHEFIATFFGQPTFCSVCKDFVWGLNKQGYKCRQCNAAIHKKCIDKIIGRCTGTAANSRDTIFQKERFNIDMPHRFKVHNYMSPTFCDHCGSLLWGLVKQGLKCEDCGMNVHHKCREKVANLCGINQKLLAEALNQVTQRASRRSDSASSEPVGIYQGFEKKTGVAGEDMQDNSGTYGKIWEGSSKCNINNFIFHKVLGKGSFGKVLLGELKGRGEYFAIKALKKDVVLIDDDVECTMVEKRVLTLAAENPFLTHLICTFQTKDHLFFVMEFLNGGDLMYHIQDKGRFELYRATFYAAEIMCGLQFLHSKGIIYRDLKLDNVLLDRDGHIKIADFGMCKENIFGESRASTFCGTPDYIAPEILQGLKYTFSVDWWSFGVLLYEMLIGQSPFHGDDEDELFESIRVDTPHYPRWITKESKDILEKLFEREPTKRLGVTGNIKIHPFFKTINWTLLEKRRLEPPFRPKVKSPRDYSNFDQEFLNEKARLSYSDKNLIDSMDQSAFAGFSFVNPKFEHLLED
How it was run: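 δC1b domain as GST fusion, expressed in BL-21 (DE3) E. coli and spin-purified. Assay buffer 50 mM Tris-HCl pH 7.4 with 100 μg/ml phosphatidylserine, 4 mg/ml bovine IgG and 1 mM EGTA, plus [3H]PDBu and varied competitor. Incubated 10 min at 18 °C, then precipitated with PEG and pellet counted. Specific binding is total minus binding with 64 μM cold PDBu. Ki reported.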

[2] = molecular target: Protein kinase C alpha type (Homo sapiens, UniProt P17252); test: Inhibition of [3H]PDBu binding to recombinant protein kinase C alpha was determined at pH 7.4, 37 degree C for 5 min
How it was run: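 PKCα displacement of [3H]PDBu in 50 mM Tris-HCl, 100 μg/ml phosphatidylserine, 4 mg/ml bovine IgG and 0.1 mM CaCl2, with a range of competitor concentrations. After incubation, chilled 7 min and 35% PEG added, then 10 min on ice and spun at 4 °C. Pellet bound radioactivity counted. Nonspecific binding measured with 64 μM unlabeled PDBu. Expressed as Ki.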

[3] = molecular target: T1, Protein kinase C delta type; test: Inhibition of [3H]-PDBu binding to C1b domain of protein kinase C delta without phosphatidylserine
How it was run: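 GST-tagged δC1b expressed in BL-21 (DE3) E. coli and purified on glutathione spin columns, purity checked by SDS-PAGE. Competition with [3H]PDBu run in 50 mM Tris-HCl pH 7.4, 4 mg/ml bovine IgG, 1 mM EGTA, no phosphatidylserine, 10 min at 18 °C. Bound ligand separated by PEG precipitation on ice and counted by scintillation. Nonspecific binding taken with 64 μM unlabeled PDBu. Ki derived.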

Structure (SMILES) | Ki [1] [nM] | Ki [2] [nM] | Ki [3] [nM]
CC(C)CC(C/C=C1\CC(CO)(COC(=O)C(C)(C)C)OC1=S)CC(C)C (stereo unspecified) | 3.13 | 23.7 | 173
CC(C)CC(C/C=C1/COC(CO)(COC(=O)C(C)(C)C)C1)CC(C)C (stereo unspecified) | 219 | 622 | 6620
CC(C)CC(C/C=C1\CC(CO)(COCC(C)(C)C)OC1=O)CC(C)C (stereo unspecified) | 1890 | 14300 | 101000
CC(C)CC(C/C=C1\CC(CO)(COC(=S)C(C)(C)C)OC1=O)CC(C)C (stereo unspecified) | 20.6 | 113 | 606
CC(C)CC(C/C=C1\CC(CO)(COC(=O)C(C)(C)C)OC1=O)CC(C)C (stereo unspecified) | – | 3.25 | 103
CC(C)CC(C/C=C1/CC(CO)(COCC(C)(C)C)OC1=O)CC(C)C (stereo unspecified) | 2140 | 5870 | –
